How the values were obtained:
[1] = folding enthalpy; higher = less favourable; fluorescence melt of hairpins on a sequencing array, two-state fit; settings: sodium 0.088 M
How it was run: (§1)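 On a sequenced MiSeq flow cell, library hairpins with annealed Cy3 and quencher oligos were imaged for Cy3 fluorescence in 2.5 °C steps up to 60 °C, in 50 mM Na-HEPES pH 8.0, 25 mM NaCl. Normalisation used pre-quench Cy3 and control constructs. Bootstrapped two-state fits gave melting temperature and folding enthalpy, combined by inverse variance across four replicates and with fitted temperatures raised by 9.35 °C to match UV melts.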

[2] = melting temperature; fluorescence melt of hairpins on a sequencing array, two-state fit, raised by 9.35 °C to match UV melts; settings: sodium 0.088 M
How it was run: as §1

Sequence | folding enthalpy [1] [kcal/mol] | Tm [2] [°C]
GGACGACGAAAGTCATCC (((.(((....))).))) | -23.5 | 48.8
GGACGACGAAAGTCTCC (((.(((....)))))) | -27.1 | 47
GGACGAGGAAACCCGTCC (((((.(....).))))) | -39.1 | 54.2
GGACGCGAAAGCGACTCC ((((((....)))..))) | -11.6 | 46.2
GGACGCGAAAGCGCTCC ((((((....))).))) | -20.5 | 54.9
GGACGCGAAAGCGGTTCC ((((((....)))..))) | -11.6 | 45.7
GGACGCGAAAGCGTTTCC ((((((....)))..))) | -9.28 | 36.4
GGACGCGGAAACACGCCC ((.((.(....).)).)) | -18.9 | 34.3
GGACGCGGAAACGCATCC (((.(((....))).))) | -26.3 | 48.9
GGACGCGGAAACGCGCCC ((.((((....)))).)) | -18.6 | 61.8
GGACGCTCGAAAGAGTCC (((..(((....)))))) | -22.1 | 46.5
GGACGGCCGAAAGGCTCC (((..(((....)))))) | -10.8 | 34.1
GGACGGCGAAAGCCTCC (((.(((....)))))) | -16.4 | 53.5
GGACGGTCGAAAGACTCC (((..(((....)))))) | -12.2 | 29.5
GGACGTCGAAAGACTTCC (((.(((....))).))) | -29.9 | 48.1
GGACGTGCGAAAGCATCC (((..(((....)))))) | -9.73 | 30.6
GGACGTGGAAACACGCCC ((.((((....)))).)) | -35.7 | 53
GGACGTGGAAACGCGTTC (.(((.(....).))).) | -24.2 | 44.3
GGACTAGGAAACCAGTCC (((((.(....).))))) | -31 | 44.8
GGACTAGGAAACTGGTTC (.((.((....)).)).) | -13.1 | 29.8
GGACTCACGAAAGTGTCC (((..(((....)))))) | -19.3 | 41.5
GGACTCCGAAAGGAATCC (((.(((....))).))) | -30.5 | 47.3
GGACTCCGAAAGGATCC (((.(((....)))))) | -24.5 | 46.9

Sequence | folding enthalpy [1] [kcal/mol] | Tm [2] [°C]
GGACTCGAAAGAGAGTCC ((((((....)))..))) | -40.5 | 54.5
GGACTCGAAAGAGCCTCC ((((((....)))..))) | -16.9 | 42.7
GGACTCGAAAGAGCTTCC ((((((....)))..))) | -18.9 | 35.3
GGACTCGAAAGAGTATCC ((((((....)))..))) | -13.8 | 33.3
GGACTCGGAAACAAGTCC (((((.(....).))))) | -27.8 | 42.2
GGACTGACGAAAGTCTCC (((..(((....)))))) | -9.45 | 28.6
GGACTGGGAAACCAGTTC (.(((((....))))).) | -28.6 | 50.6
GGACTGGGAAACCGGTTC (.((.((....)).)).) | -25.5 | 37.5
GGACTTCGAAAGAACTCC (((.(((....))).))) | -13.2 | 29.6
GGACTTGAAAAAGTCC ((((((....)))))) | -41.9 | 58.2
GGACTTGCGAAAGCATCC (((..(((....)))))) | -9.43 | 26.3
GGACTTGGAAACAAGCCC ((.((((....)))).)) | -31 | 46.1
GGAGAACGAAAGTTTCC (((.(((....)))))) | -19.7 | 33.4
GGAGAAGGAAACTTTTCC (((.(((....))).))) | -26.2 | 31.1
GGAGACCGAAAGGTGTCC (((.(((....))).))) | -40.8 | 58.9
GGAGACGAAAGTCCGTCC ((((((....)))..))) | -12.4 | 32.5
GGAGACGAAAGTCCTTCC ((((((....)))..))) | -21.1 | 42.6
GGAGACGAAAGTCGTTCC ((((((....)))..))) | -11.8 | 36.7
GGAGACGAAAGTCTGTCC ((((((....)))..))) | -11.2 | 34.5
GGAGAGACGAAAGTCTCC (((..(((....)))))) | -9.49 | 44
GGAGAGCGAAAGCTATCC (((.(((....))).))) | -42.1 | 57.6
GGAGAGCGAAAGCTTCC (((.(((....)))))) | -18.2 | 44.5
GGAGAGGGAAACCCCTCC ((((.((....)).)))) | -28.6 | 45

Sequence | folding enthalpy [1] [kcal/mol] | Tm [2] [°C]
GGAGAGGGAAACTTCTCC (((((.(....).))))) | -26.8 | 44.3
GGAGATCGAAAGATATCC (((.(((....))).))) | -43.2 | 49.6
GGAGATCGAAAGATTCC (((.(((....)))))) | -18.9 | 36
GGAGATGAAAATCTCC ((((((....)))))) | -36.2 | 57.6
GGAGATGGAAACGTCTCC (((((.(....).))))) | -36.9 | 49.5
GGAGCAGAAATGCTCC ((((((....)))))) | -36.9 | 62.3
GGAGCAGGAAACCGCTCC (((((.(....).))))) | -34.1 | 55.2
GGAGCCACGAAAGTGTCC (((..(((....)))))) | -8.88 | 28.5
GGAGCCGAAAGGCGCTCC ((((((....)))..))) | -9.71 | 47.9
GGAGCCGAAAGGCTTTCC ((((((....)))..))) | -7.92 | 43.8
GGAGCCGGAAACGACTCC ((((.((....)).)))) | -55.2 | 52
GGAGCGCCGAAAGGCTCC (((..(((....)))))) | -14.7 | 44.2
GGAGCGGGAAACCGCCCC ((.((((....)))).)) | -16.3 | 56.7
GGAGCGTCGAAAGACTCC (((..(((....)))))) | -13.7 | 31.4
GGAGCTCGAAAGAGATCC (((.(((....))).))) | -44 | 64
GGAGCTCGAAAGAGTCC (((.(((....)))))) | -17.8 | 48.2
GGAGCTGAAAAGCTCC ((((((....)))))) | -37.5 | 68.9
GGAGCTGGAAACAACTCC ((((.((....)).)))) | -31.2 | 42.6
GGAGCTGGAAACGGCTTC (.(((.(....).))).) | -25.9 | 41.5
GGAGGACGAAAGTCTTCC (((.(((....))).))) | -30.1 | 53.5
GGAGGAGGAAACTCCTTC (.(((((....))))).) | -28.7 | 53.4
GGAGGCCCGAAAGGGTCC (((..(((....)))))) | -12 | 42.6

Reference: the array DNA melting data of Ke et al. (doi:10.1101/2024.01.08.574731)
